Results from ChEMBL document CHEMBL1155457, “Discovery of the dual orexin receptor antagonist [(7R)-4-(5-chloro-1,3-benzoxazol-2-yl)-7-methyl-1,4-diazepan-1-yl][5-methyl-2-(2H-1,2,3-triazol-2-yl)phenyl]methanone (MK-4305) for the treatment of insomnia” (J Med Chem, 2010).
Active and inactive are the calls of the source. No cut-off for these calls is given here.

How the values were obtained:
Rattus norvegicus [1] = test: Antiinsomnic activity in Sprague-Dawley rat assessed as decrease in active wake duration at 10 mg/kg/day, po […]; type: functional, organism-based
How it was run: (§1)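 Rats carried telemetry implants recording ECoG/EMG (sampled at 500 Hz) and had recovered at least 2 weeks after surgery. They were on a 12:12 light cycle with lights off at 04:00. After 2 days of vehicle habituation, four rats were dosed by oral gavage in 20% aqueous TPGS at 09:00, 5 h into the active phase. The design was a one-week crossover against vehicle. Recording ran 23 h; stages were auto-scored in 30-min bins, averaged over 7 days and compared by mixed-model ANOVA at each time point.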

Rattus norvegicus [2] = test: Antiinsomnic activity in Sprague-Dawley rat assessed as increase in rapid-eye movement at 10 mg/kg/day, po measured with 3 to 4 hrs post last dose; type: functional, organism-based; how it was run: as §1
Rattus norvegicus [3] = test: Antiinsomnic activity in Sprague-Dawley rat assessed as increase in delta sleep duration at 10 mg/kg/day, po measured with 3 to 4 hrs post last dose; type: functional, organism-based; how it was run: as §1
Rattus norvegicus [4] = test: Antiinsomnic activity in Sprague-Dawley rat assessed as decrease in light sleep duration at 10 mg/kg/day, po measured with 3 to 4 hrs post last dose; type: functional, organism-based; how it was run: as §1
Liver microsomes = test: Idiosyncratic toxicity in human liver microsomes assessed GSH-derived reactive electrophilic adduct formation at 10 uM after 60 mins by UPLC/HRMS analysis relative to labetalol; set-up: species or system Microsome; conditions: 1 h
How it was run: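 Pooled human liver microsomes (1 mg/mL protein) were incubated 60 min at 37 °C in 100 mM potassium phosphate pH 7.4. The mix held 10 μM compound, 1 mM MgCl2, 1 mM EDTA, 5 mM GSH and 1 mM NADPH. After quenching, GSH adducts were detected by UPLC/HRMS. Summed adduct peak areas were divided by the labetalol internal-standard area.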

Orexin receptor type 2 [5] = target: T1, Orexin receptor type 2 (Homo sapiens, UniProt O43614); test: Displacement of [3H](S)-N-(2-(1H-pyrrol-1-yl)phenyl)-1-(2-(1-methyl-1H-benzo[d]imidazol-2-ylthio)acetyl)pyrrolidine-2-carboxamide from human OX2R expressed in CHO cells after 3 hrs by scintillation counting; type: cell-based
T1 sequence (O43614 whole entry): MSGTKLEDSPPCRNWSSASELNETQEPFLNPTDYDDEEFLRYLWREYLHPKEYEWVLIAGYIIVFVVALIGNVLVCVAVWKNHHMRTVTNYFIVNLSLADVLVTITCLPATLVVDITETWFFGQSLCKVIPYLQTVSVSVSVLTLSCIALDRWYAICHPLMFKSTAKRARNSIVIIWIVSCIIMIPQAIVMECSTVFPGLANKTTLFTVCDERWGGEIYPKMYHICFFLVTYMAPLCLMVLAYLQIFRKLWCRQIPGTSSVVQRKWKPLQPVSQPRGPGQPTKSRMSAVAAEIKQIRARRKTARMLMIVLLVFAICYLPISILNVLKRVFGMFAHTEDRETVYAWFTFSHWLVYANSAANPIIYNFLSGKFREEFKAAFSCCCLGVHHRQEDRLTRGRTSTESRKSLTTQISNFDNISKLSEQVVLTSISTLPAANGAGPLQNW

[6] = Volume of distribution at steady state in rat at 2 mg/kg, iv; type: ADME, organism-based; set-up: dose 2 mg/kg, route intravenous; conditions: in vivo, read-out: Vdss
How it was run: (§2)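 IV PK in DMSO vehicle: rat at 2 mg/kg, dog at 0.5 mg/kg. Clearance, Vd_ss and terminal half-life were derived from plasma levels.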

[7] = Terminal half life in rat at 2 mg/kg, iv; type: ADME, organism-based; set-up: dose 2 mg/kg, route intravenous; conditions: in vivo, read-out: beta t1/2 (converted); how it was run: as §2
[8] = AUC in rat at 100 mg/kg, po; type: ADME, organism-based; set-up: dose 100 mg/kg, route oral; conditions: plasma
How it was run: (§3)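 Rats dosed orally by gavage as the HCl salt in 20% TPGS. Plasma drug levels were followed to give AUC, Cmax and oral bioavailability.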

[9] = Cmax in rat at 100 mg/kg, po; type: ADME, organism-based; set-up: dose 100 mg/kg, route oral; conditions: in vivo; how it was run: as §3
[10] = Oral bioavailability in rat at 100 mg/kg; type: ADME, organism-based; conditions: in vivo; how it was run: as §3
[11] = Clearance in dog at 0.5 mg/kg, iv; type: ADME, organism-based, Canis lupus familiaris; set-up: dose 0.5 mg/kg, route intravenous; conditions: in vivo
How it was run: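 Dogs received an IV dose with DMSO as vehicle (n = 3). Clearance was derived from plasma pharmacokinetics.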

[12] = Volume of distribution at steady state in dog at 0.5 mg/kg, iv; type: ADME, organism-based, Canis lupus familiaris; set-up: dose 0.5 mg/kg, route intravenous; conditions: in vivo, read-out: Vdss; how it was run: as §2
[13] = Terminal half life in dog at 0.5 mg/kg, iv; type: ADME, organism-based, Canis lupus familiaris; set-up: dose 0.5 mg/kg, route intravenous; conditions: in vivo, read-out: beta t1/2 (converted); how it was run: as §2
[14] = AUC in dog at 3 mg/kg, po; type: ADME, organism-based, Canis lupus familiaris; set-up: dose 3 mg/kg, route oral; conditions: plasma
[15] = Cmax in dog at 3 mg/kg, po; type: ADME, organism-based, Canis lupus familiaris; set-up: dose 3 mg/kg, route oral; conditions: in vivo
[16] = target: T2, Orexin/Hypocretin receptor type 1 (Homo sapiens, UniProt O43613); test: Displacement of [3H](S)-N-(biphenyl-2-yl)-1-(2-(1-methyl-1H-benzo[d]imidazol-2-ylthio)acetyl)pyrrolidine-2-carboxamide from human OX1R expressed in CHO cells after 3 hrs by scintillation counting; type: cell-based
T2 sequence (O43613 whole entry): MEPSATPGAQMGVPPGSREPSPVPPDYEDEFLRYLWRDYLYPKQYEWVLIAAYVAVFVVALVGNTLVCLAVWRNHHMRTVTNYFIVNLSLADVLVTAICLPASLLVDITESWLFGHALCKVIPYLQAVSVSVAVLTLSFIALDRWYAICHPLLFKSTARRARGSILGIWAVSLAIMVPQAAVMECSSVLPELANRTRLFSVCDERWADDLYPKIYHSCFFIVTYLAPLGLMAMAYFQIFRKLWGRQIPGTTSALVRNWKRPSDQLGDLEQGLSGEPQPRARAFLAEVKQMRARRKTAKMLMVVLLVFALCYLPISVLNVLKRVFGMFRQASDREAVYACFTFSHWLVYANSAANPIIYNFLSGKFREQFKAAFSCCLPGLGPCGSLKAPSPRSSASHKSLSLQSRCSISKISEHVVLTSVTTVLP

[17] = target: T2, Orexin/Hypocretin receptor type 1; test: Displacement of [3H]N-cyclobutyl-5-methyl-N-(2-(1-methyl-1H-benzo[d]imidazol-2-ylthio)ethyl)-2-(2H-1,2,3-triazol-2-yl)benzamide from human OX1R expressed in CHO cells after 20 hrs by scintillation counting; type: cell-based
[18] = target: T2, Orexin/Hypocretin receptor type 1; test: Antagonist activity at human OX1R expressed in CHO cells assessed as inhibition of orexin-A-induced intracellular calcium mobilization after 5 mins by FLIPR assay; type: functional, cell-based
Orexin receptor type 2 [19] = target: T1, Orexin receptor type 2; test: Antagonist activity at human OX2R expressed in CHO cells assessed as inhibition of orexin-A-induced intracellular calcium mobilization after 5 mins by FLIPR assay; type: functional, cell-based
[20] = Oral bioavailability in dog at 3 mg/kg; type: ADME, organism-based, Canis lupus familiaris; conditions: in vivo

Ki (Orexin receptor type 2 [5]) [nM] | clearance [11] [mL/min/kg] | Ki [16] [nM] | Ki [17] [nM] | IC50 [18] [nM] | IC50 (Orexin receptor type 2 [19]) [nM] | bioavailability [20] [%] | SMILES | Ratio (Liver microsomes) | also measured
0.59 | 11.6 |  |  |  |  |  | Cc1ccc(-n2nccn2)c(C(=O)N2CCCN(c3ncc4ccccc4n3)CC2)c1 | 5 | Activity (Rattus norvegicus [1]): Active; Activity (Rattus norvegicus [2]): Active; Activity (Rattus norvegicus [3]): Active; Activity (Rattus norvegicus [4]): Active; Vd [6]: 1.08 L/kg; half-life [7]: 21 min; AUC [8]: 1.5 µM·h; Cmax [9]: 650 nM; bioavailability [10]: 2%; Vd [12]: 0.86 L/kg; half-life [13]: 76.8 min; AUC [14]: 1.81 µM·h; Cmax [15]: 1440 nM
0.25 | 4.9 | 1.8 | 1.8 | 28 | 32 | 15 | C[C@@H]1CCN(c2cnc3cc(F)c(F)cc3n2)CCN1C(=O)c1ccccc1-n1nccn1 | 3.7 | 
8.5 |  | 54 | 54 |  |  |  | C[C@H]1CCN(c2ncc3ccccc3n2)CCN1C(=O)c1ccccc1-n1nccn1 |  | 
0.36 | 6 | 0.39 | 0.39 | 30 | 30 | < 5 | Cc1ccc(-n2nccn2)c(C(=O)N2CCN(c3ncc4ccccc4n3)CC[C@H]2C)c1 |  | 
0.47 | 6.4 | 6.2 | 6.2 | 26 | 18 |  | C[C@@H]1CCN(c2ncc3ccccc3n2)CCN1C(=O)c1ccccc1-n1nccn1 |  | 
